Results as given in ChEMBL document CHEMBL2157878, “In vitro cellular uptake and dimerization of signal transducer and activator of transcription-3 (STAT3) identify the photosensitizing and imaging-potential of isomeric photosensitizers derived from chlorophyll-a and bacteriochlorophyll-a” (J Med Chem, 2011).

Experiments:
[1] = system: Mus musculus; test: Drug uptake in mouse Colon 26 cells xenografted iv dosed BALB/c mouse after 24 hrs by PET imaging; format: ADME, organism-based; conditions: in vivo
How it was run: (§1)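 Colon26 tumors grown subcutaneously in BALB/c mice. ¹²⁴I-labeled photosensitizer given into the tail vein at 52–122 μCi. Under isoflurane/oxygen anesthesia, animals were scanned prone on a microPET for 30 min at 24, 48 and 72 h post-injection. Tumor uptake was estimated by region-of-interest calculations.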

[2] = system: Mus musculus; test: Drug uptake in mouse Colon 26 cells xenografted iv dosed BALB/c mouse after 48 hrs by PET imaging; format: ADME, organism-based; conditions: in vivo; how it was run: as §1
[3] = system: Mus musculus; test: Drug uptake in mouse Colon 26 cells xenografted iv dosed BALB/c mouse after 72 hrs by PET imaging; format: ADME, organism-based; conditions: in vivo; how it was run: as §1
[4] = system: Liver; test: Drug uptake in parenterally dosed BALB/c mouse liver xenografted with mouse Colon 26 cells after 72 hrs by PET analysis; format: ADME, organism-based; conditions: in vivo
How it was run: (§2)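 Tumor-bearing BALB/c mice (Colon26, subcutaneous) received ¹²⁴I-labeled photosensitizer via the tail vein at 15–50 μCi. Three mice per time point were sacrificed at 24, 48 and 72 h. Organs were removed, weighed and counted in a γ-well counter. Uptake was expressed as %ID/g tissue.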

[5] = system: Spleen; test: Drug uptake in parenterally dosed BALB/c mouse spleen xenografted with mouse Colon 26 cells after 72 hrs by PET analysis; format: ADME, organism-based; conditions: in vivo; how it was run: as §2
[6] = system: Intestine; test: Drug uptake in parenterally dosed BALB/c mouse intestine xenografted with mouse Colon 26 cells after 72 hrs by PET analysis; format: ADME, organism-based; conditions: in vivo, other; how it was run: as §2
[7] = system: Blood; test: Drug uptake in BALB/c mouse blood xenografted with mouse Colon 26 cells at 100 uCi administered parenterally after 24 hrs by PET analysis; format: ADME, tissue-based; conditions: in vivo, other
How it was run: (§3)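 ¹²⁴I-labelled PS given by tail vein to BALB/c mice bearing Colon26 tumours (100 μCi per figure legend). Three mice per time point killed at 24, 48 and 72 h. Tumour, organs and blood weighed and counted in a γ-well counter. Uptake expressed as %ID/g.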

[8] = system: Muscle tissue; test: Drug uptake in BALB/c mouse muscle xenografted with mouse Colon 26 cells at 100 uCi administered parenterally after 24 hrs by PET analysis; format: ADME, tissue-based; conditions: in vivo, other; how it was run: as §3
[9] = system: Spleen; test: Drug uptake in BALB/c mouse spleen xenografted with mouse Colon 26 cells at 100 uCi administered parenterally after 24 hrs by PET analysis; format: ADME, tissue-based; conditions: in vivo, other; how it was run: as §3
[10] = system: Kidney; test: Drug uptake in BALB/c mouse kidney xenografted with mouse Colon 26 cells at 100 uCi administered parenterally after 24 hrs by PET analysis; format: ADME, tissue-based; conditions: in vivo, other; how it was run: as §3
[11] = system: Lung; test: Drug uptake in BALB/c mouse lungs xenografted with mouse Colon 26 cells at 100 uCi administered parenterally after 24 hrs by PET analysis; format: ADME, tissue-based; conditions: in vivo, other; how it was run: as §3
[12] = system: Heart; test: Drug uptake in BALB/c mouse heart xenografted with mouse Colon 26 cells at 100 uCi administered parenterally after 24 hrs by PET analysis; format: ADME, tissue-based; conditions: in vivo, other; how it was run: as §3
[13] = system: Liver; test: Drug uptake in BALB/c mouse liver xenografted with mouse Colon 26 cells at 100 uCi administered parenterally after 24 hrs by PET analysis; format: ADME, tissue-based; conditions: in vivo, other; how it was run: as §3
[14] = Drug uptake in BALB/c mouse gut xenografted with mouse Colon 26 cells at 100 uCi administered parenterally after 24 hrs by PET analysis; format: ADME, cell-based; conditions: in vivo, other
[15] = system: Stomach; test: Drug uptake in BALB/c mouse stomach xenografted with mouse Colon 26 cells at 100 uCi administered parenterally after 24 hrs by PET analysis; format: ADME, tissue-based; conditions: in vivo, other; how it was run: as §3
[16] = Drug uptake in mouse Colon 26 cells implanted BALB/c mouse tumor at 100 uCi administered parenterally after 24 hrs by gamma counting; format: ADME, Neoplasm; conditions: in vivo, other; how it was run: as §3
[17] = system: Blood; test: Drug uptake in BALB/c mouse blood xenografted with mouse Colon 26 cells at 100 uCi administered parenterally after 48 hrs by PET analysis; format: ADME, tissue-based; conditions: in vivo, other; how it was run: as §3
[18] = system: Muscle tissue; test: Drug uptake in BALB/c mouse muscle xenografted with mouse Colon 26 cells at 100 uCi administered parenterally after 48 hrs by PET analysis; format: ADME, tissue-based; conditions: in vivo, other; how it was run: as §3
[19] = system: Spleen; test: Drug uptake in BALB/c mouse spleen xenografted with mouse Colon 26 cells at 100 uCi administered parenterally after 48 hrs by PET analysis; format: ADME, tissue-based; conditions: in vivo; how it was run: as §3
[20] = system: Kidney; test: Drug uptake in BALB/c mouse kidney xenografted with mouse Colon 26 cells at 100 uCi administered parenterally after 48 hrs by PET analysis; format: ADME, tissue-based; conditions: in vivo, other; how it was run: as §3
[21] = system: Lung; test: Drug uptake in BALB/c mouse lungs xenografted with mouse Colon 26 cells at 100 uCi administered parenterally after 48 hrs by PET analysis; format: ADME, tissue-based; conditions: in vivo, other; how it was run: as §3
[22] = system: Heart; test: Drug uptake in BALB/c mouse heart xenografted with mouse Colon 26 cells at 100 uCi administered parenterally after 48 hrs by PET analysis; format: ADME, tissue-based; conditions: in vivo, other; how it was run: as §3
[23] = system: Liver; test: Drug uptake in BALB/c mouse liver xenografted with mouse Colon 26 cells at 100 uCi administered parenterally after 48 hrs […]; format: ADME, tissue-based; conditions: in vivo; how it was run: as §3
[24] = Drug uptake in BALB/c mouse gut xenografted with mouse Colon 26 cells at 100 uCi administered parenterally after 48 hrs by PET analysis; format: ADME, cell-based; conditions: in vivo, other; how it was run: as §3
[25] = system: Stomach; test: Drug uptake in BALB/c mouse stomach xenografted with mouse Colon 26 cells at 100 uCi administered parenterally after 48 hrs by PET analysis; format: ADME, tissue-based; conditions: in vivo, other; how it was run: as §3
[26] = Drug uptake in mouse Colon 26 cells implanted subcutaneously in BALB/c mouse tumor at 100 uCi administered parenterally after 48 hrs by gamma counting; format: ADME, Neoplasm; conditions: in vivo, sc; how it was run: as §3
[27] = system: Blood; test: Drug uptake in BALB/c mouse blood xenografted with mouse Colon 26 cells at 100 uCi administered parenterally after 72 hrs by PET analysis; format: ADME, tissue-based; conditions: in vivo, other; how it was run: as §3
[28] = system: Muscle tissue; test: Drug uptake in BALB/c mouse muscle xenografted with mouse Colon 26 cells at 100 uCi administered parenterally after 72 hrs by PET analysis; format: ADME, tissue-based; conditions: in vivo, other; how it was run: as §3
[29] = system: Spleen; test: Drug uptake in BALB/c mouse spleen xenografted with mouse Colon 26 cells at 100 uCi administered parenterally after 72 hrs by PET analysis; format: ADME, tissue-based; conditions: in vivo, other; how it was run: as §3
[30] = system: Kidney; test: Drug uptake in BALB/c mouse kidney xenografted with mouse Colon 26 cells at 100 uCi administered parenterally after 72 hrs by PET analysis; format: ADME, tissue-based; conditions: in vivo, other; how it was run: as §3
[31] = system: Lung; test: Drug uptake in BALB/c mouse lungs xenografted with mouse Colon 26 cells at 100 uCi administered parenterally after 72 hrs by PET analysis; format: ADME, tissue-based; conditions: in vivo, other; how it was run: as §3
[32] = system: Heart; test: Drug uptake in BALB/c mouse heart xenografted with mouse Colon 26 cells at 100 uCi administered parenterally after 72 hrs by PET analysis; format: ADME, tissue-based; conditions: in vivo, other; how it was run: as §3
[33] = system: Liver; test: Drug uptake in BALB/c mouse liver xenografted with mouse Colon 26 cells at 100 uCi administered parenterally after 72 hrs by PET analysis; format: ADME, tissue-based; conditions: in vivo, other; how it was run: as §3
[34] = Drug uptake in BALB/c mouse gut xenografted with mouse Colon 26 cells at 100 uCi administered parenterally after 72 hrs by PET analysis; format: ADME, cell-based; conditions: in vivo, other; how it was run: as §3
[35] = system: Stomach; test: Drug uptake in BALB/c mouse stomach xenografted with mouse Colon 26 cells at 100 uCi administered parenterally after 72 hrs by PET analysis; format: ADME, tissue-based; conditions: in vivo; how it was run: as §3
[36] = Drug uptake in mouse Colon 26 cells implanted subcutaneously in BALB/c mouse tumor at 100 uCi administered parenterally after 72 hrs by gamma counting; format: ADME, Neoplasm; conditions: in vivo, sc; how it was run: as §3

Measured: Drug uptake

CC[C@H]1c2cc3[nH]c4c(c5nc(cc6[nH]c(cc(n2)[C@@H]1C)c(C(C)OCc1cccc([124I])c1)c6C)C(C)=C5CCC(=O)O)CC(=O)c4c3C (stereo partly drawn)
Active: [1] | [2] | [3] | [4] | [5] | [6]

CCC1=C(C)c2cc3[nH]c(cc4nc(c5c6[nH]c(cc1n2)c(C)c6C(=O)C5)C(CCC(=O)O)[C@@H]4C)c(C)c3C(C)OCc1cccc([124I])c1 (stereo partly drawn)
Active: all assays above

CCC1=C(C)c2cc3[nH]c(cc4nc(c5c6[nH]c(cc1n2)c(C)c6C(=O)C5)C(CCC(=O)OC)[C@@H]4C)c(C)c3C(C)OCc1cccc([124I])c1 (stereo partly drawn)
not listed: [4] | [5] | [6]
Active: all other assays above

CC[C@H]1c2cc3[nH]c4c(c5nc(cc6[nH]c(cc(n2)[C@@H]1C)c(C(C)OCc1cccc([124I])c1)c6C)C(C)=C5CCC(=O)OC)CC(=O)c4c3C (stereo partly drawn)
Active: [1] | [2] | [3]
